Results from ChEMBL document CHEMBL4689842, “EUbOPEN Chemogenomics Library wave 1” (2021).

How the values were obtained:
Assay type in all cases: toxicity, cell-based
[1] = tested on: HEK-293T; experiment: Incucyte cell viability with HEK293T; conditions: human, 10 µM, compound concentration 10 uM; note: filed as whole numbers so only -1 and 0 and 1 occur
[2] = tested on: U2OS; experiment: Multiplex assay against U2OS; conditions: human
Outline: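 At seeding, live cells were stained with Hoechst33342, BioTracker Green Microtubule Cytoskeleton Dye, MitoTracker Red and Annexin V Alexa Fluor 680. After compound addition they were imaged on a CQ1 microscope at 37°C and 5% CO2, and CellPathfinder machine-learning gating sorted them into Hoechst high-intensity objects or normal cells, with normal cells further split into healthy, pyknosed or fragmented nuclei and pyknosed cells into mitotic or apoptotic. Tubulin, mitochondrial-mass and membrane-permeability phenotypes are given as per cents of cells with healthy nuclei.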

[3] = tested on: U2OS; experiment: Incucyte cell viability with U2OS; conditions: human, 10 µM, compound concentration 10 uM; note: filed as whole numbers so only -1 and 0 and 1 occur
[4] = 0 h, replicate number 1, timepoint 0 hours
[5] = 6 h, replicate number 1, timepoint 6 hours
[6] = 12 h, replicate number 1, timepoint 12 hours
[7] = 18 h, replicate number 1, timepoint 18 hours
[8] = 24 h, replicate number 1, timepoint 24 hours
[9] = 12 h, 1 µM, compound concentration 1 uM, replicate 1
[10] = 12 h, 1 µM, compound concentration 1 uM, replicate 2
[11] = 12 h, 10 µM, compound concentration 10 uM, replicate 1
[12] = 12 h, 10 µM, compound concentration 10 uM, replicate 2
[13] = 24 h, 1 µM, compound concentration 1 uM, replicate 1
[14] = 24 h, 1 µM, compound concentration 1 uM, replicate 2
[15] = 24 h, 10 µM, compound concentration 10 uM, replicate 1
[16] = 24 h, 10 µM, compound concentration 10 uM, replicate 2

N#Cc1cnc(Nc2cc(NC[C@H]3CNCCO3)c(C(F)(F)F)cn2)cn1 [SRA-737]
Growth Rate [1, 4]: 0 | Growth Rate [1, 5]: 0 | Growth Rate [1, 6]: 0 | Growth Rate [1, 7]: 0 | Growth Rate [1, 8]: 0 | Population Apoptotic (%) [2, 9]: 18% | Population Fragmented Nuclei (%) [2, 9]: 0% | Population Healthy Nuclei (%) [2, 9]: 89% | Population Hoechst High Intensity Objects (%) [2, 9]: 6% | Population Membrane Permeable-Phenotype (%) [2, 9]: 7% | Population Mitochondria Different-Phenotype (%) [2, 9]: 14% | Population Mitotic Cells (%) [2, 9]: 81% | Population Normal (%) [2, 9]: 93% | Population Pyknosed Nuclei (%) [2, 9]: 9% | Population Tubulin-Different-Phenotype (%) [2, 9]: 26% | Total Cell Count [2, 9]: 249 | Population Apoptotic (%) [2, 10]: 16% | Population Fragmented Nuclei (%) [2, 10]: 4% | Population Healthy Nuclei (%) [2, 10]: 90% | Population Hoechst High Intensity Objects (%) [2, 10]: 9% | Population Membrane Permeable-Phenotype (%) [2, 10]: 10% | Population Mitochondria Different-Phenotype (%) [2, 10]: 18% | Population Mitotic Cells (%) [2, 10]: 83% | Population Normal (%) [2, 10]: 90% | Population Pyknosed Nuclei (%) [2, 10]: 4% | Population Tubulin-Different-Phenotype (%) [2, 10]: 30% | Total Cell Count [2, 10]: 142 | Population Apoptotic (%) [2, 11]: 50% | Population Fragmented Nuclei (%) [2, 11]: 5% | Population Healthy Nuclei (%) [2, 11]: 87% | Population Hoechst High Intensity Objects (%) [2, 11]: 4% | Population Membrane Permeable-Phenotype (%) [2, 11]: 11% | Population Mitochondria Different-Phenotype (%) [2, 11]: 9% | Population Mitotic Cells (%) [2, 11]: 50% | Population Normal (%) [2, 11]: 95% | Population Pyknosed Nuclei (%) [2, 11]: 6% | Population Tubulin-Different-Phenotype (%) [2, 11]: 15% | Total Cell Count [2, 11]: 193 | Population Apoptotic (%) [2, 12]: 23% | Population Fragmented Nuclei (%) [2, 12]: 4% | Population Healthy Nuclei (%) [2, 12]: 85% | Population Hoechst High Intensity Objects (%) [2, 12]: 9% | Population Membrane Permeable-Phenotype (%) [2, 12]: 15% | Population Mitochondria Different-Phenotype (%) [2, 12]: 7% | Population Mitotic Cells (%) [2, 12]: 76% | Population Normal (%) [2, 12]: 90% | Population Pyknosed Nuclei (%) [2, 12]: 10% | Population Tubulin-Different-Phenotype (%) [2, 12]: 16% | Total Cell Count [2, 12]: 143 | Population Apoptotic (%) [2, 13]: 5% | Population Fragmented Nuclei (%) [2, 13]: 0% | Population Membrane Permeable-Phenotype (%) [2, 13]: 5% | Population Mitochondria Different-Phenotype (%) [2, 13]: 12% | Population Mitotic Cells (%) [2, 13]: 94% | Population Pyknosed Nuclei (%) [2, 13]: 5% | Population Tubulin-Different-Phenotype (%) [2, 13]: 31% | Total Cell Count [2, 13]: 330 | Population Apoptotic (%) [2, 14]: 0% | Population Fragmented Nuclei (%) [2, 14]: 2% | Population Healthy Nuclei (%) [2, 14]: 93% | Population Hoechst High Intensity Objects (%) [2, 14]: 3% | Population Membrane Permeable-Phenotype (%) [2, 14]: 6% | Population Mitochondria Different-Phenotype (%) [2, 14]: 23% | Population Mitotic Cells (%) [2, 14]: 100% | Population Normal (%) [2, 14]: 96% | Population Pyknosed Nuclei (%) [2, 14]: 4% | Population Tubulin-Different-Phenotype (%) [2, 14]: 38% | Total Cell Count [2, 14]: 179 | Population Apoptotic (%) [2, 15]: 18% | Population Fragmented Nuclei (%) [2, 15]: 4% | Population Healthy Nuclei (%) [2, 15]: 88% | Population Hoechst High Intensity Objects (%) [2, 15]: 4% | Population Membrane Permeable-Phenotype (%) [2, 15]: 8% | Population Mitochondria Different-Phenotype (%) [2, 15]: 10% | Population Mitotic Cells (%) [2, 15]: 81% | Population Normal (%) [2, 15]: 95% | Population Pyknosed Nuclei (%) [2, 15]: 6% | Population Tubulin-Different-Phenotype (%) [2, 15]: 19% | Total Cell Count [2, 15]: 243 | Population Apoptotic (%) [2, 16]: 50% | Population Fragmented Nuclei (%) [2, 16]: 5% | Population Healthy Nuclei (%) [2, 16]: 87% | Population Hoechst High Intensity Objects (%) [2, 16]: 8% | Population Mitochondria Different-Phenotype (%) [2, 16]: 19% | Population Mitotic Cells (%) [2, 16]: 50% | Population Normal (%) [2, 16]: 91% | Population Tubulin-Different-Phenotype (%) [2, 16]: 12% | Total Cell Count [2, 16]: 168 | Growth Rate [3, 4]: 1 | Growth Rate ([3]; 0 h, replicate number 2, timepoint 0 hours): 0 | Growth Rate [3, 5]: 0 | Growth Rate [3, 6]: 0 | Growth Rate [3, 7]: 0 | Growth Rate [3, 8]: 0
